The text below walks through data of PMC4076525 (The Journal of General Physiology, 2014).

One test has as its target T1, FepA (Escherichia coli, UniProt P05825).
T1 sequence (P05825 23-746): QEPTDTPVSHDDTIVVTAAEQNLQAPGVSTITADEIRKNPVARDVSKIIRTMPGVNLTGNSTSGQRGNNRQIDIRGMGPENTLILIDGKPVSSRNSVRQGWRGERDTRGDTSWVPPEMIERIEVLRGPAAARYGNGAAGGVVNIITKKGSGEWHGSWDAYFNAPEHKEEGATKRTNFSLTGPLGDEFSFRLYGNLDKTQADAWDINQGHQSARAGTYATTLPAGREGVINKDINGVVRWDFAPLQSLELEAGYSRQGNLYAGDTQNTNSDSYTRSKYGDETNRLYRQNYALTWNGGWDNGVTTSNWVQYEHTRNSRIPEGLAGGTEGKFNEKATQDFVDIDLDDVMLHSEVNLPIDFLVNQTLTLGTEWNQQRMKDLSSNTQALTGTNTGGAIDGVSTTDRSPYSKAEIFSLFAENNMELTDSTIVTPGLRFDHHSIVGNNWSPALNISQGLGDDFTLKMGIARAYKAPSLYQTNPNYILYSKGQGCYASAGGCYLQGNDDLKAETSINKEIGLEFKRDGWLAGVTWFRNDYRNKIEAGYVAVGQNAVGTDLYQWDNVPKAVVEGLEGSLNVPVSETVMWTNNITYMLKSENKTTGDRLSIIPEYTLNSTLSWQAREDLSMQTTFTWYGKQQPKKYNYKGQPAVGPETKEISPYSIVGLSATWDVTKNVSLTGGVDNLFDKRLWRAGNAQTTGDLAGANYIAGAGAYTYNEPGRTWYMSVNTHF
The note with it: ref Newton et al., 1999; Annamalai et al., 2004; cited from earlier work.

A short description of test [1]: Rapid-mixing stopped-flow FM quenching during FeEnt binding, live bacteria. On the set-up: species or system Escherichia coli. The note with it: live bacteria expressing FepAT216C-FM. Summed up: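 Live, highly fluorescein-maleimide-labeled bacteria expressing the Cys-substituted FepA were rapid-mixed with FeEnt in a stopped-flow chamber, with emission quenching recorded at 520 nm. Rate constants, with standard errors, came from exponential decay fits (A(t) = A0e^−kt + offset). Half-times were calculated as −ln 0.5/k.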

Test [2] in a line: Extent of FeEnt-induced quenching of FM fluorescence in live cells. The format is cell-based, Escherichia coli. The note with it: 10 nM FeEnt, 2.5 × 10^7 cells/ml, FM-labeled mutants. Summed up: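 Hosts were tonB+ ΔfepA or ΔtonB ΔfepA E. coli expressing plasmid-borne Cys-substituted FepA, grown in iron-deficient MOPS medium to late log. 10^10 cells were labeled with 5 µM fluorescein-5-maleimide in 50 mM Na2HPO4, 0.9% NaCl, pH 6.5, for 5 min at 37°C. Labeling was quenched with β-mercaptoethanol, and cells were resuspended in PBS with 0.4% glucose. FeEnt was added to 2.5 × 10^7 cells in 3 ml, stirred at 2°C, with emission read at 520 nm.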

The nature of test [3]: Rapid-mixing stopped-flow FM quenching during FeEnt binding, OM fragments. The arrangement: species or system Escherichia coli. The note with it: biphasic decay.

Regarding `O=C(N[C@H]1COC(=O)[C@@H](NC(=O)c2cccc([O-])c2[O-])COC(=O)[C@@H](NC(=O)c2cccc([O-])c2[O-])COC1=O)c1cccc([O-])c1[O-].[Fe+3]` [FeEnt, ferric enterobactin], the FeEnt turnover number on FepA is ~0.03 s⁻¹.

B1: T216C (protein, UniProt P05825 23-746, looked up, variant T216C)
Ferrienterobactin receptor: QEPTDTPVSHDDTIVVTAAEQNLQAPGVSTITADEIRKNPVARDVSKIIRTMPGVNLTGNSTSGQRGNNRQIDIRGMGPENTLILIDGKPVSSRNSVRQGWRGERDTRGDTSWVPPEMIERIEVLRGPAAARYGNGAAGGVVNIITKKGSGEWHGSWDAYFNAPEHKEEGATKRTNFSLTGPLGDEFSFRLYGNLDKTQADAWDINQGHQSARAGCYATTLPAGREGVINKDINGVVRWDFAPLQSLELEAGYSRQGNLYAGDTQNTNSDSYTRSKYGDETNRLYRQNYALTWNGGWDNGVTTSNWVQYEHTRNSRIPEGLAGGTEGKFNEKATQDFVDIDLDDVMLHSEVNLPIDFLVNQTLTLGTEWNQQRMKDLSSNTQALTGTNTGGAIDGVSTTDRSPYSKAEIFSLFAENNMELTDSTIVTPGLRFDHHSIVGNNWSPALNISQGLGDDFTLKMGIARAYKAPSLYQTNPNYILYSKGQGCYASAGGCYLQGNDDLKAETSINKEIGLEFKRDGWLAGVTWFRNDYRNKIEAGYVAVGQNAVGTDLYQWDNVPKAVVEGLEGSLNVPVSETVMWTNNITYMLKSENKTTGDRLSIIPEYTLNSTLSWQAREDLSMQTTFTWYGKQQPKKYNYKGQPAVGPETKEISPYSIVGLSATWDVTKNVSLTGGVDNLFDKRLWRAGNAQTTGDLAGANYIAGAGAYTYNEPGRTWYMSVNTHF
In the case of B1, the “k (SE), rate of FM quenching” value in test [1] is recorded as 1.08 (0.08) s^−1. Besides, in test [2], the “Quenching of FM emissions by FeEnt binding” value is recorded as > 60%.

B2: S271C (protein, UniProt P05825 23-746, looked up, variant S271C)
Ferrienterobactin receptor: QEPTDTPVSHDDTIVVTAAEQNLQAPGVSTITADEIRKNPVARDVSKIIRTMPGVNLTGNSTSGQRGNNRQIDIRGMGPENTLILIDGKPVSSRNSVRQGWRGERDTRGDTSWVPPEMIERIEVLRGPAAARYGNGAAGGVVNIITKKGSGEWHGSWDAYFNAPEHKEEGATKRTNFSLTGPLGDEFSFRLYGNLDKTQADAWDINQGHQSARAGTYATTLPAGREGVINKDINGVVRWDFAPLQSLELEAGYSRQGNLYAGDTQNTNSDCYTRSKYGDETNRLYRQNYALTWNGGWDNGVTTSNWVQYEHTRNSRIPEGLAGGTEGKFNEKATQDFVDIDLDDVMLHSEVNLPIDFLVNQTLTLGTEWNQQRMKDLSSNTQALTGTNTGGAIDGVSTTDRSPYSKAEIFSLFAENNMELTDSTIVTPGLRFDHHSIVGNNWSPALNISQGLGDDFTLKMGIARAYKAPSLYQTNPNYILYSKGQGCYASAGGCYLQGNDDLKAETSINKEIGLEFKRDGWLAGVTWFRNDYRNKIEAGYVAVGQNAVGTDLYQWDNVPKAVVEGLEGSLNVPVSETVMWTNNITYMLKSENKTTGDRLSIIPEYTLNSTLSWQAREDLSMQTTFTWYGKQQPKKYNYKGQPAVGPETKEISPYSIVGLSATWDVTKNVSLTGGVDNLFDKRLWRAGNAQTTGDLAGANYIAGAGAYTYNEPGRTWYMSVNTHF
Turning to B2, the “k (SE), second kinetic phase” value in test [3] was 0.31 (0.04) s^−1.
